Results taken from ChEMBL document CHEMBL1144306, “1-Hydroxyalkyl-3-phenylthioureas as novel HDL-elevating agents” (2005).

How the values were obtained:
Type in all cases: functional
Rattus norvegicus [1] = experiment: Effect on level of total cholesterol (relative to untreated control) in cholesterol fed-male rats at 36 mg/kg/day
Summary of the method: (§1)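 Male Sprague–Dawley rats (groups of six) fed a cholic acid- and cholesterol-supplemented diet; compound mixed into the diet, given ad libitum for eight days. Lipoproteins were separated by ultracentrifugation, and cholesterol was measured by an enzymatic colorimetric method. Results are % change versus untreated controls, with significance at p < 0.05.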

Rattus norvegicus [2] = experiment: Effect on change in body weight gain (relative to untreated control) in cholesterol fed-male rats at 36 mg/kg/day
Summary of the method: (§2)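 Male Sprague–Dawley rats, six per group, on a cholic acid- and cholesterol-supplemented diet. Compounds were mixed into the diet and given ad libitum for eight days. Change in body weight gain is expressed as a percentage of untreated controls. Significance was set at p < 0.05 versus untreated controls.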

Rattus norvegicus [3] = experiment: Effect on level of high density lipoprotein cholesterol (relative to untreated control) in cholesterol fed-male rats at 36 mg/kg/day
Summary of the method: (§3)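 Cholic acid/cholesterol-fed male Sprague–Dawley rats (n = 6 per group) were dosed via diet ad libitum for eight days. Lipoproteins were separated by ultracentrifugation and HDL cholesterol was quantified by an enzymatic colorimetric method. Values are % change relative to untreated controls, with significance at p < 0.05. Gemfibrozil was the internal positive control.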

Rattus norvegicus [4] = experiment: Effect on level of apolipoprotein (Apo) AI (relative to untreated control) in cholesterol fed-male rats at 36 mg/kg/day
Summary of the method: (§4)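 Six male Sprague–Dawley rats per group, fed a cholic acid/cholesterol-supplemented diet, received compound in the diet ad libitum for eight days. Serum Apo A–I was measured by SDS-PAGE or by rat competition ELISA and reported as % change versus untreated controls (p < 0.05). Gemfibrozil was the internal positive control in each study.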

Rattus norvegicus [5] = experiment: Effect on level of triglyceride in (relative to untreated control) in cholesterol fed-male rats at 36 mg/kg/day
Summary of the method: (§5)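 Serum triglycerides were measured in groups of six male Sprague–Dawley rats on a cholic acid/cholesterol-supplemented diet. Compound was dosed in the diet, ad libitum, for eight days. Results are % change relative to untreated controls, with significance at p < 0.05.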

Rattus norvegicus [6] = experiment: Effect on level of total cholesterol (relative to untreated control) in cholesterol fed-male rats at 74 mg/kg/day; summary of the method: as §1
Rattus norvegicus [7] = experiment: Effect on level of triglyceride in (relative to untreated control) in cholesterol fed-male rats at 74 mg/kg/day; summary of the method: as §5
Rattus norvegicus [8] = experiment: Effect on level of apolipoprotein (Apo) AI (relative to untreated control) in cholesterol fed-male rats at 74 mg/kg/day; summary of the method: as §4
Rattus norvegicus [9] = experiment: Effect on change in body weight gain (relative to untreated control) in cholesterol fed-male rats at 74 mg/kg/day; summary of the method: as §2
Rattus norvegicus [10] = experiment: Effect on level of high density lipoprotein cholesterol (relative to untreated control) in cholesterol fed-male rats at 74 mg/kg/day; summary of the method: as §1
Rattus norvegicus [11] = experiment: Effect on level of high density lipoprotein cholesterol (relative to untreated control) in cholesterol fed-male rats at 80 mg/kg/day; summary of the method: as §1
Rattus norvegicus [12] = experiment: Effect on level of apolipoprotein (Apo) AI (relative to untreated control) in cholesterol fed-male rats at 80 mg/kg/day; summary of the method: as §4
Rattus norvegicus [13] = experiment: Effect on level of total cholesterol (relative to untreated control) in cholesterol fed-male rats at 80 mg/kg/day; summary of the method: as §1
Rattus norvegicus [14] = experiment: Effect on level of triglyceride in (relative to untreated control) in cholesterol fed-male rats at 80 mg/kg/day
Summary of the method: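 Compound given in diet ad libitum for eight days to groups of six male Sprague–Dawley rats on a cholic acid and cholesterol-supplemented diet. Serum triglycerides expressed as % change relative to untreated controls, with significance at p < 0.05. Gemfibrozil served as internal positive control within each study.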

Rattus norvegicus [15] = experiment: Effect on change in body weight gain (relative to untreated control) in cholesterol fed-male rats at 80 mg/kg/day; summary of the method: as §2
Rattus norvegicus [16] = experiment: Effect on level of total cholesterol (relative to untreated control) in cholesterol fed-male rats at 55 mg/kg/day; summary of the method: as §1
Rattus norvegicus [17] = experiment: Effect on level of high density lipoprotein cholesterol (relative to untreated control) in cholesterol fed-male rats at 55 mg/kg/day; summary of the method: as §3
Rattus norvegicus [18] = experiment: Effect on level of apolipoprotein (Apo) AI (relative to untreated control) in cholesterol fed-male rats at 55 mg/kg/day; summary of the method: as §4
Rattus norvegicus [19] = experiment: Effect on level of triglyceride in (relative to untreated control) in cholesterol fed-male rats at 55 mg/kg/day; summary of the method: as §5
Rattus norvegicus [20] = experiment: Effect on change in body weight gain (relative to untreated control) in cholesterol fed-male rats at 55 mg/kg/day; summary of the method: as §2
Rattus norvegicus [21] = experiment: Effect on change in body weight gain (relative to untreated control) in cholesterol fed-male rats at 68 mg/kg/day; summary of the method: as §2
Rattus norvegicus [22] = experiment: Effect on level of total cholesterol (relative to untreated control) in cholesterol fed-male rats at 68 mg/kg/day; summary of the method: as §1
Rattus norvegicus [23] = experiment: Effect on level of high density lipoprotein cholesterol (relative to untreated control) in cholesterol fed-male rats at 68 mg/kg/day; summary of the method: as §1
Rattus norvegicus [24] = experiment: Effect on level of apolipoprotein (Apo) AI (relative to untreated control) in cholesterol fed-male rats at 68 mg/kg/day; summary of the method: as §4
Rattus norvegicus [25] = experiment: Effect on level of triglyceride in (relative to untreated control) in cholesterol fed-male rats at 68 mg/kg/day; summary of the method: as §5
Rattus norvegicus [26] = experiment: Effect on level of total cholesterol (relative to untreated control) in cholesterol fed-male rats at 60 mg/kg/day; summary of the method: as §1
Rattus norvegicus [27] = experiment: Effect on level of triglyceride in (relative to untreated control) in cholesterol fed-male rats at 60 mg/kg/day; summary of the method: as §5
Rattus norvegicus [28] = experiment: Effect on level of high density lipoprotein cholesterol (relative to untreated control) in cholesterol fed-male rats at 60 mg/kg/day; summary of the method: as §3
Rattus norvegicus [29] = experiment: Effect on change in body weight gain (relative to untreated control) in cholesterol fed-male rats at 60 mg/kg/day; summary of the method: as §2
Rattus norvegicus [30] = experiment: Effect on level of apolipoprotein (Apo) AI (relative to untreated control) in cholesterol fed-male rats at 60 mg/kg/day; summary of the method: as §4
Rattus norvegicus [31] = experiment: Effect on change in body weight gain (relative to untreated control) in cholesterol fed-male rats at 40 mg/kg/day; summary of the method: as §2
Rattus norvegicus [32] = experiment: Effect on level of total cholesterol (relative to untreated control) in cholesterol fed-male rats at 40 mg/kg/day; summary of the method: as §1
Rattus norvegicus [33] = experiment: Effect on level of triglyceride in (relative to untreated control) in cholesterol fed-male rats at 40 mg/kg/day; summary of the method: as §5
Rattus norvegicus [34] = experiment: Effect on level of apolipoprotein (Apo) AI (relative to untreated control) in cholesterol fed-male rats at 40 mg/kg/day; summary of the method: as §4
Rattus norvegicus [35] = experiment: Effect on level of high density lipoprotein cholesterol (relative to untreated control) in cholesterol fed-male rats at 40 mg/kg/day; summary of the method: as §3
Rattus norvegicus [36] = experiment: Effect on level of total cholesterol (relative to untreated control) in cholesterol fed-male rats at 51 mg/kg/day; summary of the method: as §1
Rattus norvegicus [37] = experiment: Effect on level of apolipoprotein (Apo) AI (relative to untreated control) in cholesterol fed-male rats at 51 mg/kg/day; summary of the method: as §4
Rattus norvegicus [38] = experiment: Effect on level of triglyceride in (relative to untreated control) in cholesterol fed-male rats at 51 mg/kg/day; summary of the method: as §5
Rattus norvegicus [39] = experiment: Effect on level of high density lipoprotein cholesterol (relative to untreated control) in cholesterol fed-male rats at 51 mg/kg/day; summary of the method: as §3
Rattus norvegicus [40] = experiment: Effect on change in body weight gain (relative to untreated control) in cholesterol fed-male rats at 51 mg/kg/day; summary of the method: as §2

For `COCC/N=C(\S)Nc1cc(Cl)ccc1C`, the Activity (Rattus norvegicus [1]) was 20%, the Activity (Rattus norvegicus [2]) was -3% and the Activity (Rattus norvegicus [3]) was 30%. The Activity (Rattus norvegicus [4]) was 33% and the Activity (Rattus norvegicus [5]) was -47%.
`Cc1ccc(N/C(S)=N/CCO)cc1Cl` was tested, and the Activity (Rattus norvegicus [6]) was 15%, the Activity (Rattus norvegicus [7]) was -15% and the Activity (Rattus norvegicus [8]) was -5%. It also gave an Activity (Rattus norvegicus [9]) of -77% and an Activity (Rattus norvegicus [10]) of 72%.
`COc1ccc(Cl)cc1/N=C(\S)NCCO` gave an Activity (Rattus norvegicus [11]) of 106%, an Activity (Rattus norvegicus [12]) of 30% and an Activity (Rattus norvegicus [13]) of 66%. The Activity (Rattus norvegicus [14]) was -27% and the Activity (Rattus norvegicus [15]) was -38%.
`Cc1ccc(Cl)cc1/N=C(\S)NCCO` was tested, and the Activity (Rattus norvegicus [16]) was 39%, the Activity (Rattus norvegicus [17]) was 75% and the Activity (Rattus norvegicus [18]) was 48%. The Activity (Rattus norvegicus [19]) was -53% and the Activity (Rattus norvegicus [20]) was -104%.
Work on `OCC/N=C(\S)Nc1cccc(C(F)(F)F)c1` yielded an Activity (Rattus norvegicus [21]) of -76%, an Activity (Rattus norvegicus [22]) of 44% and an Activity (Rattus norvegicus [23]) of 66%. It also gave an Activity (Rattus norvegicus [24]) of 36% and an Activity (Rattus norvegicus [25]) of -15%.
`OCC/N=C(\S)Nc1cc(Cl)cc(Cl)c1` showed an Activity (Rattus norvegicus [26]) of 9%, an Activity (Rattus norvegicus [27]) of -35% and an Activity (Rattus norvegicus [28]) of 50%. It also gave an Activity (Rattus norvegicus [29]) of -90% and an Activity (Rattus norvegicus [30]) of 48%.
Molecule `Cc1ccc(Cl)cc1/N=C(\S)NCCCO` has an Activity (Rattus norvegicus [6]) of 3%, an Activity (Rattus norvegicus [7]) of -80% and an Activity (Rattus norvegicus [8]) of 24%. For the same molecule, the Activity (Rattus norvegicus [9]) was -63% and the Activity (Rattus norvegicus [10]) was 82%.
With `Cc1cccc(Cl)c1/N=C(\S)NCCO` the Activity (Rattus norvegicus [31]) was -155%, the Activity (Rattus norvegicus [32]) was 8% and the Activity (Rattus norvegicus [33]) was -48%. It also gave an Activity (Rattus norvegicus [34]) of -34% and an Activity (Rattus norvegicus [35]) of 23%.
For `Cc1ccccc1/N=C(\S)NCCO`, the Activity (Rattus norvegicus [36]) was 66%, the Activity (Rattus norvegicus [37]) was -18% and the Activity (Rattus norvegicus [38]) was -51%. It also gave an Activity (Rattus norvegicus [39]) of 3% and an Activity (Rattus norvegicus [40]) of -138%.
`Cc1ccc(Cl)cc1N/C(S)=N/C[C@H](C)O` showed an Activity (Rattus norvegicus [21]) of -68%, an Activity (Rattus norvegicus [22]) of 30% and an Activity (Rattus norvegicus [23]) of 33%. The Activity (Rattus norvegicus [24]) was 8% and the Activity (Rattus norvegicus [25]) was -75%.
